Measurements from PubChem BioAssay AID493090 (Southern Research Specialized Biocontainment Screening …, 2011).
Calls of active or inactive are those of the source.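 How the source made its calls: active means cell viability under 70% at any tested concentration, a measure not printed in our tables; inactive means the rest.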

Test system: HEp-2 viability, luminescence cytotoxicity counter-screen
Assay: HEp-2 cell cytotoxicity, dose response, cytotoxicity control for RSV inhibitor project, synthesized compounds, set 5 (AID 493090)
Method in brief: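 System – HEp-2 human cell line, uninfected, for cytotoxicity · Input – 10,595 HEp-2 cells per well · Buffer or medium – DMEM/F12 assay medium with 0.5% DMSO final · Compound – 8 points, 1:2 steps, 0.39–50 µM · Times – 6 d compound exposure, 37 °C · Signal – CellTiter-Glo luminescence · Evaluation – % viability vs cell controls, CC50 from constrained four-parameter fit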

Compound | CC50
CCOC(=O)c1ccc2[nH]c3c(c2c1)CN(C)CC3 | > 50 µM (inactive)
CC(=O)c1ccccc1NC(=O)[C@@H]1CCCN1S(=O)(=O)c1cccc2cccnc12 | > 50 µM (inactive)
Cc1ncccc1NC(=O)[C@@H]1CCCN1S(=O)(=O)c1cccc2cccnc12 | > 50 µM (inactive)
COCCCNC(=O)c1ccc(Cn2c(=O)c3ccccc3n(Cc3ccc(C)cc3)c2=O)cc1 | > 50 µM (inactive)
